Data as given in ChEMBL document CHEMBL3865819, “Myrsinane, Premyrsinane, and Cyclomyrsinane Diterpenes from Euphorbia falcata as Potassium Ion Channel Inhibitors with Selective G Protein-Activated Inwardly Rectifying Ion Channel (GIRK) Blocking Effects” (J Nat Prod, 2016).

Legend:
Format in all cases: cell-based
[1] = target: T1, hERG (KCNH2) (Homo sapiens, UniProt Q12809); assay: Inhibition of human ERG expressed in HEK293 cells assessed as decrease in channel current at 30 uM after 3 mins at -80 mV holding potential by automated patch-clamp electrophysiology assay; conditions: HEK293 cells that express hERG
Summary of the method: (§1)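 HEK-293 cells stably transfected with hERG (Kv11.1), whole-cell automated planar patch clamp. External solution 4 mM KCl, pH 7.4; internal KCl/KF/EGTA, pH 7.2. Protocol: 100 ms −40 mV reference step, 3 s at 20 mV, then 1 s at −40 mV for the outward tail current. After control, 3, 10, 30 μM cumulative, ~3 min each; amitriptyline 10 μM reference, then wash-out; two or three cells; DMSO ≤0.3% final.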

[2] = target: T2, Kir3.1/Kir3.4 (Homo sapiens) (UniProt P48549+P48544); assay: Inhibition of GTPgammaS-induced activation of GIRK1/4 (unknown origin) expressed in HEK293 cells assessed as decrease in channel current at 10 uM after 2 mins at -40 mV holding potential by automated patch-clamp electrophysiology assay
Summary of the method: (§2)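 Whole-cell automated planar patch clamp on HEK-293 cells stably expressing GIRK1/4 (Kir3.1/3.4). Internal solution carries 0.9 mM GTPγS to activate channels; bath switched from 4 mM K+ to high-K+ (25 mM KCl) external, pH 7.4. Step to 60 mV, ramp to −140 mV, 100 ms at −140 mV, ~0.1 Hz; inward current read at −140 mV. After 3 min control, 1 then 10 μM for ~2 min each; K+-free solution baseline; two to three cells.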

[3] = target: T2, Kir3.1/Kir3.4 (Homo sapiens); assay: Inhibition of GTPgammaS-induced activation of GIRK1/4 (unknown origin) expressed in HEK293 cells assessed as decrease in channel current at 1 uM after 2 mins at -40 mV holding potential by automated patch-clamp electrophysiology assay; summary of the method: as §2
[4] = target: T1, hERG (KCNH2); assay: Inhibition of human ERG expressed in HEK293 cells assessed as decrease in channel current at 3 uM after 3 mins at -80 mV holding potential by automated patch-clamp electrophysiology assay; conditions: HEK293 cells that express hERG; summary of the method: as §1
[5] = target: T1, hERG (KCNH2); assay: Inhibition of human ERG expressed in HEK293 cells assessed as decrease in channel current at 10 uM after 3 mins at -80 mV holding potential by automated patch-clamp electrophysiology assay; conditions: HEK293 cells that express hERG; summary of the method: as §1

T1 sequence (Q12809 whole entry): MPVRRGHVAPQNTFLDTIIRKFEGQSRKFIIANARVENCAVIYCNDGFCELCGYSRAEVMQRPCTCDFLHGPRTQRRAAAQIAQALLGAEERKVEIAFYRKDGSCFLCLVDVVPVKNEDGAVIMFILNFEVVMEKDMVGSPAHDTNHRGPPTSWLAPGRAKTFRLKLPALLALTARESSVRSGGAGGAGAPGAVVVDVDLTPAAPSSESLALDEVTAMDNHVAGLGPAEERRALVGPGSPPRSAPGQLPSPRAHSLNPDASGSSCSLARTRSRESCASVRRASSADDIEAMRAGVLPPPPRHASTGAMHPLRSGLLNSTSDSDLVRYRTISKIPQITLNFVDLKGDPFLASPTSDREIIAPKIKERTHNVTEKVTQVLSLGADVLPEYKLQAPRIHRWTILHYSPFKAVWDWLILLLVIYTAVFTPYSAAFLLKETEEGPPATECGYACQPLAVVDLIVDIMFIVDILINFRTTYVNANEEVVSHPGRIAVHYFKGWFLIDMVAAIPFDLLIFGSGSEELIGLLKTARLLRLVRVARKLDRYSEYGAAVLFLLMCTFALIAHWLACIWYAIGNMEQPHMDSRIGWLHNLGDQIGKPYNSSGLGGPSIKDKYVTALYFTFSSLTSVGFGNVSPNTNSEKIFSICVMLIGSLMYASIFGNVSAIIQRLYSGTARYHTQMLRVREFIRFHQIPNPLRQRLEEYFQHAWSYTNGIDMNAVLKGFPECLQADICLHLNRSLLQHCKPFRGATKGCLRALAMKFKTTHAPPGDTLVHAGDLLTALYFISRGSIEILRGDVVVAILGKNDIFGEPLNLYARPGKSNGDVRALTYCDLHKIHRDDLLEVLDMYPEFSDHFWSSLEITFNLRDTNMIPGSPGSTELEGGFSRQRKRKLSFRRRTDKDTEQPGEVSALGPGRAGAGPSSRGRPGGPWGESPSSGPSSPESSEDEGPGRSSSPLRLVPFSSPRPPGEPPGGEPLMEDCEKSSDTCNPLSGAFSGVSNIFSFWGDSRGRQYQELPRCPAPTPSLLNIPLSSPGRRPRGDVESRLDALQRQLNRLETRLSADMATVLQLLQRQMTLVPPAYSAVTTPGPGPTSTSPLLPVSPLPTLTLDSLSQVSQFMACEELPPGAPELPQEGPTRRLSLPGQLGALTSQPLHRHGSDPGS

SMILES | inhibition at 0.05 h, 30 µM [1] | inhibition [2] | inhibition [3] | inhibition at 0.05 h, 3 µM [4] | inhibition at 0.05 h, 10 µM [5]
CCC(C)C(=O)O[C@H]1C(=O)[C@@]23CO[C@@](C)([C@H](OC(C)=O)[C@@]4(OC(C)=O)C[C@](C)(OC(=O)c5cccnc5)[C@H](OC(=O)C(C)C)[C@@H]4[C@H]2OC(C)=O)[C@@H]3[C@@H]2[C@H]1C[C@]2(C)OC(C)=O (stereo not given in full) | 82% | 69% | 23% | 20% | 54%
CCC(=O)O[C@@H]1[C@@H]2[C@@H](OC(C)=O)[C@@]34CO[C@@](C)([C@H](OC(C)=O)[C@@]2(O)C[C@@H]1C)[C@@H]3[C@@H]1[C@@H](C[C@]1(C)OC(C)=O)[C@@H](OC(=O)c1ccccc1)C4=O | 45% | 54% | 19% | 12% | 21%
CCCCCC(=O)O[C@@H]1[C@@H]2[C@@H](O)[C@]34CC[C@H]5[C@@H]([C@H]3[C@@](C)(OC4)[C@H](OC(C)=O)[C@@]2(O)C[C@@H]1C)C5(C)C | 55% | 69% | 30% | 19% | 40%
CCC(=O)O[C@@H]1[C@@H]2[C@@H](OC(C)=O)[C@@]34CO[C@@](C)([C@H](OC(C)=O)[C@@]2(OC(C)=O)C[C@H]1C)[C@@H]3[C@@H]1[C@@H](C[C@]1(C)OC(C)=O)[C@@H](OC(=O)C(C)C)C4=O | 33% | 70% | 30% | 0% | 23%
CCC(=O)O[C@@H]1[C@@H]2[C@@H](OC(C)=O)[C@@]34CO[C@@](C)([C@H](OC(C)=O)[C@@]2(OC(C)=O)C[C@]1(C)O)[C@@H]3[C@@H]1[C@@H](C[C@]1(C)OC(C)=O)[C@@H](OC(=O)C(C)CC)C4=O (stereo not given in full) | 33% | 24% | 11% | 8% | 20%
CC(=O)O[C@@H]1[C@H]2[C@@H](OC(=O)C(C)C)[C@@](C)(OC(=O)c3ccccc3)C[C@]2(OC(C)=O)[C@@H](OC(C)=O)[C@]2(C)OC[C@]13C(=O)[C@H](OC(=O)C(C)C)[C@@H]1C[C@](C)(OC(C)=O)[C@@H]1[C@@H]23 | 53% | 77% | 33% | 14% | 24%
CC(=O)OC[C@@]12[C@H](OC(=O)c3ccccc3)[C@H]3[C@@H](OC(=O)C(C)C)[C@@H](C)C[C@]3(OC(C)=O)C(=O)[C@@]3(C)OC(C)(C)[C@@H](C=C[C@H]1OC(C)=O)[C@H]23 | 43% | 61% | 26% | 13% | 24%
CC(=O)O[C@@H]1C[C@H]2[C@@H]([C@@H]3[C@]1(COC(=O)c1cccnc1)[C@H](OC(=O)c1ccccc1)[C@H]1[C@@H](OC(=O)C(C)C)[C@@H](C)C[C@]1(O)C(=O)[C@@]3(C)OC(C)=O)C2(C)C | 53% | 48% | 28% | 14% | 29%
CCC(=O)O[C@@H]1[C@@H]2[C@@H](OC(C)=O)[C@@]34CO[C@@](C)([C@H](OC(C)=O)[C@@]2(OC(C)=O)C[C@]1(C)OC(=O)c1cccnc1)[C@@H]3[C@@H]1[C@@H](C[C@]1(C)OC(C)=O)[C@@H](OC(=O)C(C)C)C4=O | 42% | 65% | 35% | 11% | 22%
CC(=O)OC1O[C@@]2(C)[C@H](OC(=O)c3ccccc3)[C@@]3(OC(C)=O)C[C@H](C)[C@H](OC(=O)C(C)C)[C@@H]3[C@@H](OC(C)=O)[C@@]13[C@H](OC(=O)c1cccnc1)C[C@H]1[C@@H]([C@@H]23)C1(C)C (stereo not given in full) | 78% | 37% | 18% | 48% | 68%
CC(=O)O[C@@H]1C=C[C@H]2[C@@H]3[C@]1(COC(=O)C(C)C)[C@H](OC(=O)c1ccccc1)[C@H]1[C@@H](OC(=O)C(C)C)[C@@H](C)C[C@]1(O)C(=O)[C@@]3(C)OC2(C)C | 46% | 54% | 21% | 20% | 33%
CCC(=O)O[C@@H]1[C@@H]2[C@@H](OC(=O)c3ccccc3)[C@@]3(COC(=O)C(C)C)[C@H]4[C@H](C=C[C@H]3OC(C)=O)C(C)(C)O[C@]4(C)C(=O)[C@@]2(OC(C)=O)C[C@@H]1C | 40% | 47% | 21% | 11% | 24%
CCC(C)C(=O)O[C@H]1C(=O)[C@@]23CO[C@@](C)([C@H](OC(C)=O)[C@@]4(OC(C)=O)C[C@](C)(OC(=O)c5ccccc5)[C@H](OC(=O)C(C)C)[C@@H]4[C@H]2OC(C)=O)[C@@H]3[C@@H]2[C@H]1C[C@]2(C)OC(C)=O (stereo not given in full) | 40% | 70% | 26% | 14% | 30%
CC(=O)O[C@@H]1[C@H]2[C@@H](OC(=O)C(C)C)[C@@](C)(OC(=O)c3cccnc3)C[C@]2(OC(C)=O)[C@@H](OC(C)=O)[C@]2(C)OC[C@]13C(=O)[C@H](OC(=O)C(C)C)[C@@H]1C[C@](C)(OC(C)=O)[C@@H]1[C@@H]23 | 30% | 57% | 8% | 8% | 19%
CCC(C)C(=O)O[C@H]1C(=O)[C@@]23CO[C@@](C)([C@H](OC(C)=O)[C@@]4(OC(C)=O)C[C@](C)(O)[C@H](OC(=O)C(C)C)[C@@H]4[C@H]2OC(C)=O)[C@@H]3[C@@H]2[C@H]1C[C@]2(C)OC(C)=O (stereo not given in full) | 32% | 26% | 14% | 12% | 22%
CCC(=O)O[C@@H]1[C@@H]2[C@@H](OC(C)=O)[C@@]34CO[C@@](C)([C@H](OC(C)=O)[C@@]2(OC(C)=O)C[C@]1(C)OC(=O)c1ccccc1)[C@@H]3[C@@H]1[C@@H](C[C@]1(C)OC(C)=O)[C@@H](OC(=O)C(C)CC)C4=O (stereo not given in full) | 52% | 64% | 20% | 16% | 31%
